Data on 37 sequences can be found in the array DNA melting data of Ke et al. (doi:10.1101/2024.01.08.574731).

The nature of data set [1]: folding enthalpy; higher = less favourable; fluorescence melt of hairpins on a sequencing array, two-state fit. The following applies: sodium 0.088 M. The procedure, abridged: (§1)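 Bootstrapped two-state fits yielded melting temperature and folding enthalpy for library hairpins. Cy3 fluorescence, with annealed Cy3 and quencher oligos, was imaged on a sequenced MiSeq flow cell in 50 mM Na-HEPES pH 8.0, 25 mM NaCl in 2.5 °C steps up to 60 °C, and normalised to pre-quench Cy3 and to control constructs. Four replicates were combined by inverse variance, and fitted temperatures were raised by 9.35 °C to match UV melts.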

Data set [2] is described as follows: melting temperature; fluorescence melt of hairpins on a sequencing array, two-state fit, raised by 9.35 °C to match UV melts. The following applies: sodium 0.088 M. The procedure, abridged: as §1

Take GTCAACGAAAGTTTGGAC ((((((....)))..))): the folding enthalpy in data set [1] was -13.8 kcal/mol. For the same sequence, the Tm in data set [2] stood at 27.8 °C.

GTCAACGGAAACGTTGAC (((((((....))))))): the folding enthalpy in data set [1] is -45.2 kcal/mol. Also, in data set [2], the Tm was 69 °C.

Consider GTCAATACGAAAGTAGAC (((..(((....)))))), for which the folding enthalpy in data set [1] is -12 kcal/mol. The Tm in data set [2] is 27.3 °C.

As to GTCAATGGAAACATTGAC (((((((....))))))), the folding enthalpy in data set [1] was -39.8 kcal/mol. The Tm in data set [2] is 58.9 °C.

Regarding GTCACAACGAAAGTTGAC (((..(((....)))))), the folding enthalpy in data set [1] is -11.7 kcal/mol. Moreover, the Tm in data set [2] is 33.2 °C.

Turning to GTCACACGAAAGTGAGAC (((.(((....))).))), in data set [1], the folding enthalpy was -31.9 kcal/mol. Further, the Tm in data set [2] was determined as 55.1 °C.

In the case of GTCACAGGAAACTGTGAC (((((((....))))))), in data set [1], the folding enthalpy is -42.3 kcal/mol. Besides, in data set [2], the Tm came to 66.8 °C.

On to GTCACCCCGAAAGGGGAC (((..(((....)))))), for which, in data set [1], the folding enthalpy was -10.1 kcal/mol. The Tm in data set [2] is 41.4 °C.

Consider GTCACCCGAAAGGGGAC (((.(((....)))))), for which the folding enthalpy in data set [1] is -20.1 kcal/mol. Moreover, the Tm in data set [2] amounted to 55 °C.

On to GTCACCGAAAGGTAAGAC ((((((....)))..))), for which the folding enthalpy in data set [1] is -19.6 kcal/mol. Moreover, the Tm in data set [2] amounted to 39 °C.

Take GTCACCGAAAGGTCGAC ((((((....))).))): the folding enthalpy in data set [1] is -20.1 kcal/mol. The Tm in data set [2] came to 48.1 °C.

Take GTCACCGAAAGGTCGGAC ((((((....)))..))): the folding enthalpy in data set [1] was -16 kcal/mol. In data set [2], the Tm turned out to be 34.3 °C.

For the sequence GTCACCGGAAACGGTAAC ((.((((....)))).)), the folding enthalpy in data set [1] is -16.6 kcal/mol. In data set [2], the Tm was 38.4 °C.

With GTCACCTCGAAAGAGGAC (((..(((....)))))), the folding enthalpy in data set [1] is -9.82 kcal/mol. Besides, in data set [2], the Tm amounted to 26.9 °C.

On to GTCACGGCGAAAGCCGAC (((..(((....)))))), for which the folding enthalpy in data set [1] is -6.5 kcal/mol. The Tm in data set [2] was 27.9 °C.

For the sequence GTCACTCGAAAGAGCGAC (((.(((....))).))), in data set [1], the folding enthalpy is -43.5 kcal/mol. Besides, in data set [2], the Tm was determined as 51.5 °C.

GTCACTCGAAAGAGGGAC (((.(((....))).))): in data set [1], the folding enthalpy is -50.4 kcal/mol. In data set [2], the Tm was 60.9 °C.

For GTCACTGGAAACAGTGGC (.(((((....))))).), in data set [1], the folding enthalpy is -40.8 kcal/mol. Further, the Tm in data set [2] was determined as 53.7 °C.

Take GTCACTGGAAACGGTGAC (((((.(....).))))): in data set [1], the folding enthalpy is -47.5 kcal/mol. In addition, the Tm in data set [2] was determined as 52.7 °C.

Take GTCAGACCGAAAGGTGAC (((..(((....)))))): the folding enthalpy in data set [1] is -21.4 kcal/mol. Further, the Tm in data set [2] worked out at 44.4 °C.

Turning to GTCAGAGCGAAAGCTGAC (((..(((....)))))), the folding enthalpy in data set [1] is -26.4 kcal/mol. Besides, in data set [2], the Tm was 49.3 °C.

With GTCAGATCGAAAGATGAC (((..(((....)))))), the folding enthalpy in data set [1] is -22.2 kcal/mol. Also, the Tm in data set [2] is 38.1 °C.

As to GTCAGCGAAAGCTGGGAC ((((((....)))..))), the folding enthalpy in data set [1] was -9.13 kcal/mol. Further, in data set [2], the Tm stood at 40.2 °C.

As to GTCAGCGAAAGCTTAGAC ((((((....)))..))), in data set [1], the folding enthalpy is -15.3 kcal/mol. Moreover, in data set [2], the Tm was determined as 40 °C.

For GTCAGCGAAAGCTTCGAC ((((((....)))..))), the folding enthalpy in data set [1] was -12 kcal/mol. The Tm in data set [2] is 32.3 °C.

In the case of GTCAGCGGAAACGCCGAC (((.(((....))).))), in data set [1], the folding enthalpy is -26.9 kcal/mol. Also, in data set [2], the Tm is 49.2 °C.

GTCAGCGGAAACGTTGGC (.((.((....)).)).): the folding enthalpy in data set [1] was -26 kcal/mol. The Tm in data set [2] amounted to 42.2 °C.

On to GTCAGGACGAAAGTCGAC (((..(((....)))))), for which the folding enthalpy in data set [1] is -18.7 kcal/mol. For the same sequence, the Tm in data set [2] was 41.3 °C.

Consider GTCAGGGAAACCTGAC ((((((....)))))), for which the folding enthalpy in data set [1] is -32.5 kcal/mol. The Tm in data set [2] was 61.6 °C.

For the sequence GTCAGGGGAAACCCTGGC (.(((((....))))).), the folding enthalpy in data set [1] was -27.7 kcal/mol. Further, the Tm in data set [2] is 53.6 °C.

In the case of GTCAGGGGAAACTCTGGC (.(((.(....).))).), the folding enthalpy in data set [1] is -24.5 kcal/mol. Also, in data set [2], the Tm worked out at 36.4 °C.

For GTCAGTGGAAACACTGAC (((((((....))))))), the folding enthalpy in data set [1] was -47.6 kcal/mol. Also, in data set [2], the Tm is 64.5 °C.

Consider GTCAGTGGAAACATTGAC ((((.((....)).)))), for which the folding enthalpy in data set [1] is -29.2 kcal/mol. The Tm in data set [2] is 45.3 °C.

GTCAGTGGAAACGCTGAC (((((.(....).))))): in data set [1], the folding enthalpy was -40.5 kcal/mol. In addition, the Tm in data set [2] came to 54.2 °C.

On to GTCATAACGAAAGTTGAC (((..(((....)))))), for which the folding enthalpy in data set [1] is -24.4 kcal/mol. Further, in data set [2], the Tm is 37.2 °C.

Consider GTCATACGAAAGTACGAC (((.(((....))).))), for which the folding enthalpy in data set [1] is -28.7 kcal/mol. In addition, the Tm in data set [2] was found to be 42.9 °C.

Take GTCATATCGAAAGATGAC (((..(((....)))))): the folding enthalpy in data set [1] was -26.1 kcal/mol. The Tm in data set [2] worked out at 37.1 °C.
